{"source": "ChEMBL document CHEMBL3763011", "about": "“Carbohydrate-based inducers of cellular stress for targeting cancer cells” (Bioorg Med Chem Lett, 2016)", "key": {"NCI-H1299 [1]": {"system": "NCI-H1299", "assay": "Induction of ROS generation in human NCI-H1299 cells at <= 100 uM after 5 hrs by DCF-DA staining-based assay", "format": "functional"}, "NCI-H1299 [2]": {"system": "NCI-H1299", "assay": "Cytotoxicity against human NCI-H1299 cells assessed as reduction in cell viability at 100 uM after 48 hrs by MTT assay", "format": "functional, cell-based", "method_in_brief": "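H1299 cells treated at 100 µM for 48 h in duplicate. MTT viability expressed as treated versus non-treated control (Vi/Vo).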"}, "NCI-H1299 [3]": {"system": "NCI-H1299", "assay": "Induction of ROS generation in human NCI-H1299 cells at 100 uM after 5 hrs by DCF-DA staining-based assay", "format": "functional", "method_in_brief": "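Single-point screen at 100 µM in duplicate, 5 h incubation in H1299 cells. ROS detected by DCF-DA fluorescence, reported as fold over non-treated control (Fi/Fo).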"}, "NCI-H1299 [4]": {"system": "NCI-H1299", "assay": "Cytotoxicity against human NCI-H1299 cells assessed as reduction in cell viability after 48 hrs by MTT assay", "format": "functional, cell-based", "conditions": "for IC50: NCI-H1299, 48 h", "method_in_brief": "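H1299 non-small cell lung carcinoma cells incubated with compound for 48 h. Viability by MTT relative to non-treated control (Vi/Vo). IC50 taken from dose–response.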"}, "NCI-H1299 [5]": {"system": "NCI-H1299", "assay": "Induction of ROS generation in human NCI-H1299 cells after 5 hrs by DCF-DA staining-based assay", "format": "functional, cell-based", "method_in_brief": "(§1)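 H1299 cells incubated 5 h with increasing compound concentrations (0–100 µM). ROS read with the cell-permeable probe DCF-DA. Fluorescence of treated cells (Fi) ratioed to non-treated control (Fo).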"}, "NCI-H1299 [6]": {"system": "NCI-H1299", "assay": "Induction of ROS generation in human NCI-H1299 cells at […] after 5 hrs by DCF-DA staining-based assay"}, "NCI-H1299 [7]": {"system": "NCI-H1299", "assay": "Cytotoxicity against human NCI-H1299 cells assessed as viability at 500 uM after 48 hrs by MTT assay", "format": "functional", "conditions": "NCI-H1299, 48 h, read-out: Activity", "method_in_brief": "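H1299 non-small cell lung carcinoma cells incubated with compound for 48 h; viability read by MTT assay and expressed as treated (Vi) relative to non-treated control (Vo).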"}, "[8]": {"target": "T1, AMP-activated protein kinase, AMPK (Homo sapiens) (UniProt P54646+O43741+P54619+Q9UGJ0+Q9Y478+Q13131+Q9UGI9)", "assay": "Activation of AMPK in HEK293 cells assessed as AMPK phosphorylation after 16 hrs by Western blotting method", "format": "cell-based", "method_in_brief": "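HEK293 cells treated with increasing concentrations of compound for 16 h; cell lysates analysed by Western blot with antibodies to phosphorylated AMPK (also p53).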"}, "[9]": {"target": "Endoplasmic reticulum chaperone BiP (Homo sapiens) (UniProt P11021)", "sequence (P11021 whole entry)": "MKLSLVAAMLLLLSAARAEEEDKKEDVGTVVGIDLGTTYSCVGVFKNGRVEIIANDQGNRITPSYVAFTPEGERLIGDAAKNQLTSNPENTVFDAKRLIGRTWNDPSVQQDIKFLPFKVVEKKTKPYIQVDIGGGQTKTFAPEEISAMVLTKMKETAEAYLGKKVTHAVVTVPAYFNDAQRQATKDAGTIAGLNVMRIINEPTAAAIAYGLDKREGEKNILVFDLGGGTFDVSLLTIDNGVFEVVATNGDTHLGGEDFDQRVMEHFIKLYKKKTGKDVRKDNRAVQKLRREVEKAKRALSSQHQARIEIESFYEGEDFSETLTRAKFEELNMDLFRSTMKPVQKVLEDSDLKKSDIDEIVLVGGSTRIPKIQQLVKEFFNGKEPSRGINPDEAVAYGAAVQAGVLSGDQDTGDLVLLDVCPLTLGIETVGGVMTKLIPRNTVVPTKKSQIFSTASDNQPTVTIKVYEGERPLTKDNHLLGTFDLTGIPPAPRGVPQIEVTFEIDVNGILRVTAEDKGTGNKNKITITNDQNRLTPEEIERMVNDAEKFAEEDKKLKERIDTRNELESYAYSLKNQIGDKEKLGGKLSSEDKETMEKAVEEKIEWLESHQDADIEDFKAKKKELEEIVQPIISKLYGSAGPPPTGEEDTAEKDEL", "assay": "Induction of glucose-regulated protein 78 in HEK293 cells at 200 uM after 6 hrs by Western blotting method", "format": "cell-based", "method_in_brief": "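GRP78 (BiP) induction, an ER stress marker, assessed by Western blot of HEK293 lysates after treatment at 200 µM.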"}, "NCI-H1299 [10]": {"system": "NCI-H1299", "assay": "Induction of ROS generation in human NCI-H1299 cells at <= 50 uM after 5 hrs by DCF-DA staining-based assay", "format": "functional", "method_in_brief": "as §1"}, "[11]": {"target": "T1, AMP-activated protein kinase, AMPK (Homo sapiens)", "assay": "Activation of AMPK in HEK293 cells assessed as p53 stabilization at 0.03 to 0.1 mM after 16 hrs by Western blotting method", "format": "cell-based"}}, "note": "Activity calls are given as the source filed them. The rule behind the calls is not given here."}
{"smiles": "O[C@H]1[C@H](O)[C@@H](Nc2cccc3ccccc23)OC[C@H]1O", "values": [{"measurement": "fold change (FC)", "setting": "NCI-H1299 [1]", "value": 2}, {"measurement": "Activity", "setting": "NCI-H1299 [2]", "value": "Active"}, {"measurement": "fold change (FC)", "setting": "NCI-H1299 [3]", "value": ">=2"}, {"measurement": "IC50", "setting": "NCI-H1299 [4]", "value": 75, "unit": "µM"}, {"measurement": "Activity", "setting": "NCI-H1299 [5]", "value": "Dose-dependent effect"}]}
{"smiles": "O[C@@H]1[C@@H](O)[C@@H](O)CO[C@H]1Nc1ccccc1", "values": [{"measurement": "Activity", "setting": "NCI-H1299 [2]", "value": "Active"}]}
{"smiles": "O[C@H]1[C@H](O)[C@@H](Nc2ccccc2)OC[C@H]1O", "values": [{"measurement": "Activity", "setting": "NCI-H1299 [2]", "value": "Active"}, {"measurement": "Activity", "setting": "NCI-H1299 [3]", "value": "inactive"}]}
{"smiles": "CC(=O)OC1OC[C@@H](OC(C)=O)[C@H](OC(C)=O)[C@H]1OC(C)=O", "note": "(stereo partly specified)", "values": [{"measurement": "Activity", "setting": "NCI-H1299 [4]", "value": "inactive"}]}
{"smiles": "OO", "note": "[HYDROGEN PEROXIDE]", "values": [{"measurement": "IC50", "setting": "NCI-H1299 [4]", "value": 60, "unit": "µM"}]}
{"smiles": "CC(=O)N[C@H]1C(Nc2ccc3nccnc3c2)O[C@H](CO)[C@@H](O)[C@@H]1O", "note": "(stereo partly specified)", "values": [{"measurement": "fold change (FC)", "setting": "NCI-H1299 [3]", "value": ">=2"}]}
{"smiles": "OC[C@H]1OC(O)C[C@@H](O)[C@@H]1O", "note": "(stereo partly specified)", "values": [{"measurement": "fold change (FC)", "setting": "NCI-H1299 [6]", "value": 1.5}, {"measurement": "viability at 500 µM", "setting": "NCI-H1299 [7]", "value": 80, "unit": "%"}, {"measurement": "Activity", "setting": "[8]", "value": "Dose-dependent effect"}]}
{"smiles": "O[C@@H]1[C@@H](O)[C@H](Nc2cccc3ccccc23)OC[C@H]1O", "values": [{"measurement": "fold change (FC)", "setting": "NCI-H1299 [1]", "value": 2}, {"measurement": "Activity", "setting": "NCI-H1299 [2]", "value": "Active"}, {"measurement": "fold change (FC)", "setting": "NCI-H1299 [3]", "value": ">=2"}, {"measurement": "IC50", "setting": "NCI-H1299 [4]", "value": 75, "unit": "µM"}, {"measurement": "Activity", "setting": "[9]", "value": "Active"}, {"measurement": "Activity", "setting": "NCI-H1299 [5]", "value": "Dose-dependent effect"}]}
{"smiles": "CC(=O)O[C@@H]1[C@@H](OC(C)=O)[C@H](OC(C)=O)CO[C@H]1Nc1cccc2ccccc12", "values": [{"measurement": "fold change (FC)", "setting": "NCI-H1299 [10]", "value": 1.5}, {"measurement": "IC50", "setting": "NCI-H1299 [4]", "value": 30, "unit": "µM"}, {"measurement": "Activity", "setting": "[8]", "value": "Dose-dependent effect"}, {"measurement": "Activity", "setting": "[11]", "value": "Active"}, {"measurement": "Activity", "setting": "[9]", "value": "Active"}]}
{"smiles": "C[C@@H]1OC(Nc2cccc3ccccc23)[C@H](O)[C@H](O)[C@H]1O", "note": "(stereo partly specified)", "values": [{"measurement": "fold change (FC)", "setting": "NCI-H1299 [3]", "value": ">=2"}]}
{"smiles": "OC[C@H]1OC(Nc2cccc3ccccc23)[C@H](O)[C@@H](O)[C@H]1O", "note": "(stereo partly specified)", "values": [{"measurement": "fold change (FC)", "setting": "NCI-H1299 [3]", "value": ">=2"}]}
{"smiles": "O=c1oc2ccccc2cc1N[C@@H]1OC[C@H](O)[C@H](O)[C@H]1O", "values": [{"measurement": "fold change (FC)", "setting": "NCI-H1299 [3]", "value": ">=2"}]}
{"smiles": "O[C@H]1[C@H](O)[C@H](Nc2ccccc2)OC[C@H]1O", "values": [{"measurement": "Activity", "setting": "NCI-H1299 [2]", "value": "Active"}, {"measurement": "Activity", "setting": "NCI-H1299 [3]", "value": "inactive"}]}
{"smiles": "O=C[C@H](O)[C@@H](O)[C@H](O)CO", "values": [{"measurement": "Activity", "setting": "NCI-H1299 [4]", "value": "inactive"}]}
